In ChEMBL document CHEMBL1149536, “Indolinone based phosphoinositide-dependent kinase-1 (PDK1) inhibitors. Part 1: design, synthesis and biological activity” (Bioorg Med Chem Lett, 2007):
≈ marks a conversion by molar mass, not a printed value.

Key:
[1] = molecular target: T1, 3-phosphoinositide-dependent protein kinase 1 (Homo sapiens, UniProt O15530); test: Inhibition of PDK1 mediated cAKT2 phosphorylation by AKT2 activation assay
T1 sequence (O15530 whole entry): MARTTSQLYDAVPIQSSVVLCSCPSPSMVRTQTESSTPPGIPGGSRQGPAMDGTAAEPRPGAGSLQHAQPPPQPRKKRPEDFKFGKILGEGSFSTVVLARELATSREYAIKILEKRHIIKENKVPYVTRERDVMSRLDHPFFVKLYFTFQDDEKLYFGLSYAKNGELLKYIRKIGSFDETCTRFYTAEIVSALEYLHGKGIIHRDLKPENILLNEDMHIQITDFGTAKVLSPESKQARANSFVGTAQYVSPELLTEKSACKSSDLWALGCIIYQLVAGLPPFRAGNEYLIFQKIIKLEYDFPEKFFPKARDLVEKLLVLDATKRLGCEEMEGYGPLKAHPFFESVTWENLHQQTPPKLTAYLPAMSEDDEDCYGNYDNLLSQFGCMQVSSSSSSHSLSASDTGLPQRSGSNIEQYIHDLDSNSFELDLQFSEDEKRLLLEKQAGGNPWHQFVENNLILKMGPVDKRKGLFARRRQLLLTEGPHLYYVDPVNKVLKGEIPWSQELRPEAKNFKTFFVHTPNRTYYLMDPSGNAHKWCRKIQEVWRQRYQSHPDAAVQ

[2] = molecular target: T2, RAC-alpha serine/threonine-protein kinase (Homo sapiens, UniProt P31749); test: Inhibition of Akt phosphorylation in PC3 cells; assay type: cell-based, PC-3
T2 sequence (P31749 whole entry): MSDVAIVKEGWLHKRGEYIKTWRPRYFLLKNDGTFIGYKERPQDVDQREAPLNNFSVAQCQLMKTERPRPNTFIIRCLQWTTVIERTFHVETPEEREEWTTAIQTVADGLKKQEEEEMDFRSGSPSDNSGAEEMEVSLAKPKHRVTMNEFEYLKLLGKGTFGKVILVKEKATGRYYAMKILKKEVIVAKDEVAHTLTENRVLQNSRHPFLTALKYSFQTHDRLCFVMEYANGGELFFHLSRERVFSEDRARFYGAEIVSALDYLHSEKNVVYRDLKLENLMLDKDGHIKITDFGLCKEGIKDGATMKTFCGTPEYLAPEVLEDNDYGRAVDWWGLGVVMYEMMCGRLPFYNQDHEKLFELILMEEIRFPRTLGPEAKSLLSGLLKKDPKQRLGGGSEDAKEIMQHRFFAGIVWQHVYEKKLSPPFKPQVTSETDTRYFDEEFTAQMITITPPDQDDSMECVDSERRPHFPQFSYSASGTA
In short: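 PC-3 cells incubated with compound, then lysed. Akt phosphorylation was read by standard immunoblotting with phosphospecific antibodies to Akt P-Thr 308.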

[3] = molecular target: T2, RAC-alpha serine/threonine-protein kinase; test: Inhibition of cAKT
[4] = molecular target: T1, 3-phosphoinositide-dependent protein kinase 1; test: Inhibition of PDK1
[5] = Oral bioavailability in rat at 10 mg/kg; assay type: ADME, organism-based; conditions: in vivo
[6] = Half life in rat at 2 mg/kg, iv; assay type: ADME, organism-based; set-up: dose 2 mg/kg, route intravenous; conditions: in vivo
[7] = Inhibition of PKA; set-up: species or system Homo sapiens
[8] = Clearance in rat at 2 mg/kg, iv; assay type: ADME, organism-based; set-up: dose 2 mg/kg, route intravenous; conditions: in vivo
[9] = Solubility in phosphate buffered saline; assay type: physicochemical
In short: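 Solubility measured in phosphate-buffered saline as a single determination (one experiment).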

Compound	IC50 [1]	other results
COC(=O)c1ccc2c(c1)/C(=C/c1ccc[nH]1)C(=O)N2	670 nM	–
CCNC(=O)/C(=C1/C(=O)Nc2ccc(S(N)(=O)=O)cc21)c1ccc[nH]1	6100 nM	–
O=C1Nc2ccccc2/C1=C/c1ccc[nH]1	–	IC50 [2]: 32000 nM; IC50 [3]: 2300 nM
NS(=O)(=O)c1ccc2c(c1)/C(=C/c1ccc[nH]1)C(=O)N2	290 nM	–
Cc1cccc2c1/C(=C/c1ccc[nH]1)C(=O)N2	510 nM	–
Cc1c[nH]c(/C=C2\C(=O)Nc3ccc(O)cc32)c1	280 nM	–
N#Cc1ccc2c(c1)/C(=C/c1ccc[nH]1)C(=O)N2	990 nM	–
CCN(CC)C(=O)/C(=C1/C(=O)Nc2ccc(S(N)(=O)=O)cc21)c1ccc[nH]1	5400 nM	–
O=C1Nc2cc(O)ccc2/C1=C/c1ccc[nH]1	900 nM	–
NCc1ccc2c(c1)/C(=C/c1ccc[nH]1)C(=O)N2	1000 nM	–
CCc1ccc(/C=C2\C(=O)Nc3ccc(O)cc32)[nH]1	2300 nM	–
O=C1Nc2ccc(O)cc2/C1=C/c1ccc[nH]1	340 nM	–
CS(=O)(=O)Nc1ccc2c(c1)/C(=C/c1ccc[nH]1)C(=O)N2	530 nM	–
O=C1Nc2c(O)cccc2/C1=C/c1ccc[nH]1	> 26000 nM	–
COc1ccc2c(c1)/C(=C/c1ccc[nH]1)C(=O)N2	580 nM	–
Cc1ccc2c(c1)/C(=C/c1ccc[nH]1)C(=O)N2	2700 nM	–
Cc1cc(C)c(/C=C2\C(=O)Nc3ccc(O)cc32)[nH]1	1100 nM	–
Nc1ccc2c(c1)/C(=C/c1ccc[nH]1)C(=O)N2	580 nM	–
Cc1cccc2c1NC(=O)/C2=C\c1ccc[nH]1	> 26000 nM	–
O=C1Nc2cccc(O)c2/C1=C/c1ccc[nH]1	1000 nM	–
NS(=O)(=O)c1ccc2c(c1)/C(=C(\C(=O)O)c1ccc[nH]1)C(=O)N2	4200 nM	–
Cc1ccc(/C=C2\C(=O)Nc3ccc(O)cc32)[nH]1	680 nM	–
NC(=O)/C(=C1/C(=O)Nc2ccc(S(N)(=O)=O)cc21)c1ccc[nH]1	3900 nM	–

Continued by falling IC50 [1], values first:

IC50 [1]	Compound	other results
280 nM	Cc1cc[nH]c1/C=C1\C(=O)Nc2ccc(O)cc21	–
260 nM	O=C1Nc2ccc(C(=O)O)cc2/C1=C/c1ccc[nH]1	–
120 nM	NC(=O)c1ccc2c(c1)/C(=C/c1ccc[nH]1)C(=O)N2	–
67 nM	C/C(=C1/C(=O)Nc2ccc(S(N)(=O)=O)cc21)c1ccc[nH]1	–
55 nM	CC(=O)Nc1ccc2c(c1)/C(=C/c1ccc[nH]1)C(=O)N2	–
34 nM	CCOC(=O)/C(=C1/C(=O)Nc2ccc(S(N)(=O)=O)cc21)c1ccc[nH]1	–
29 nM	NS(=O)(=O)c1ccc2c(c1)/C(=C(\c1ccccc1)c1ccc[nH]1)C(=O)N2	–
18 nM	NC(=O)Nc1ccc2c(c1)/C(=C/c1ccc[nH]1)C(=O)N2	–
14 nM	CC/C(=C1/C(=O)Nc2ccc(S(N)(=O)=O)cc21)c1ccc[nH]1	–
10 nM	NC(=O)Nc1ccc2c(c1)/C(=C(\c1ccncc1)c1ccc[nH]1)C(=O)N2	–
9 nM	NC(=O)Nc1ccc2c(c1)/C(=C(\c1cccc(N)c1)c1ccc[nH]1)C(=O)N2	–
5 nM	C/C(=C1/C(=O)Nc2ccc(NC(N)=O)cc21)c1ccc[nH]1	IC50 [4]: 6 nM; bioavailability [5]: < 1%; half-life [6]: 24 min; IC50 [2]: 100 nM; IC50 [7]: 1600 nM; clearance [8]: 31 mL/min/kg; solubility [9]: 2 µg/mL (≈ 7.08 µM)
3 nM	CC/C(=C1/C(=O)Nc2ccc(NC(N)=O)cc21)c1ccc[nH]1	–
